XBP1 UPR activ: activators of adaptive XBP1 UPR arm, primary screen, cell-based, CHO-XBP1 luciferase reporter, luminescence, uHTS. IRE1-XBP1 UPR activation; percent of tunicamycin response, DMSO as zero. activation, % at 20 µM. hit rate 0.33% among 330,000. AID 463104, 2010;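 active means versus positive control, 20 µM dose yields 30% or more activation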
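Signal: luciferase luminescence; Assay system: CHO-XBP1 luciferase reporter cells; Amount: one thousand reporter cells per well; Dosing: 20 µM single concentration, DMSO 1%; Benchmarks: high control tunicamycin 10 µg/mL final, low control DMSO vehicle only; Schedule: 6 h compound exposure at 37 °C, 5% CO2; Evaluation: percent activation relative to tunicamycin reference.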
CHOP UPR activ: activators of apoptotic CHOP UPR arm, primary screen, cell-based, CHO-CHOP luciferase reporter, luminescence, uHTS; UPR activation; percent of tunicamycin response over DMSO baseline; activation, % at 10 µM; hit rate 0.34% among 330,000;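 active means at 10 µM dose, activation of 40% or more, normalized to positive control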
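System: CHO-CHOP luciferase reporter cell line | Buffer or medium: F12 medium containing 10% fetal bovine serum | Doses: One dose, 10 µM in 0.5% DMSO | Times: 6 h compound exposure at 37 °C after overnight seeding | Signal: Luciferase luminescence | Read-out: % activation vs tunicamycin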
697 NFkB inh: inhibitors of PMA/ionomycin-induced NF-kB reporter, 697 cells, primary screen, B-cell NF-kB inhibitor project, cell-based, luminescence, uHTS; 697 B-cell NF-kB luciferase reporter, 16 h; inhibition, % at 4 µM; hit rate 0.33% among 330,000; in the data active means inhibition above about 35%
Gli-Sufu antag: Gli-Sufu pathway antagonists, primary screen, luciferase luminescence, Sufu-KO-LIGHT cells, uHTS; inhibition, % at 5 µM; Sufu-KO-LIGHT fibroblasts, Gli luciferase reporter luminescence; AID 588413, 2011; hit rate 0.74% among 340,000;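 active means inhibition above about 55%, limit read from the data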
CHOP inh: inhibitors of CHOP promoter induction, primary screen, cell-based, unfolded protein response, luciferase reporter; inhibition, % at 10 µM; CHO-K1 CHOP-promoter luciferase, tunicamycin-induced, 15-18 h; hit rate 3.8% among 220,000;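 active means compounds that reduced the stress-induced luciferase reporter signal by more than about 70% of percent inhibition, limit read from the data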
Jurkat NFkB inh: inhibitors of induced NF-kB luciferase reporter, primary screen, TCR NF-kB activation inhibitor project, cell-based, luminescence, uHTS | inhibition, % at 4 µM | Jurkat, PMA/ionomycin-induced NF-kB luciferase reporter | AID 435003, 2010 | hit rate 0.53% among 330,000; in the data active means inhibition above about 50%
UPR CHOP confirm: activators of apoptotic CHOP UPR arm, confirmation, cell-based, CHO-CHOP luciferase reporter, single concentration | shares compounds with CHOP UPR activ | CHO-CHOP cells, CHOP-luciferase reporter luminescence; percent of tunicamycin response, DMSO as zero | activation, % at 10 µM | hit rate 64% among 1,000; in the data active means activation above about 33%
Hits are given with their value; i = inactive; nt = not tested or not shown. Rows were chosen to be rich in hits. Some 3.9% of all compounds tested hit in one or more screens of this group.

SMILES	XBP1 UPR activ	CHOP UPR activ	697 NFkB inh	Gli-Sufu antag	CHOP inh	Jurkat NFkB inh	UPR CHOP confirm
CS(=O)(=O)N(CC(=O)N/N=C/c1ccccc1C(=O)O)c1cccc(Cl)c1Cl	i	i	i	i	i	i	nt
COc1cc(OC)c(NC2=CC(=O)C(=O)c3ccccc32)cc1Cl	i	53.4	i	i	nt	i	i
Cc1cn2nc(N)c3ccccc3c2n1	i	41.1	i	i	i	i	i
O=C1c2ccccc2C(=O)c2c1cccc2N1CCCC1	nt	nt	nt	i	i	nt	nt
Cc1ccc(S(=O)(=O)NCCC(=O)NCC(c2cccs2)N(C)C)cc1 (stereo not drawn)	i	i	i	i	nt	i	nt
O=C(Nc1ccc2oc(-c3ccncc3)nc2c1)c1ccc([N+](=O)[O-])o1	i	162.4	i	i	nt	i	46.0
CC(C)(C)OC(=O)NCCCCCNC(=O)c1nc[nH]c1C(=O)NCc1ccc(CNC(=O)OC(C)(C)C)cc1	i	i	i	i	nt	i	nt
COc1ccc(Nc2ccc3c(c2)=NC2(CCCCC2)[N+]=3[O-])cc1	i	44.8	i	i	i	i	i
CCCN1CCN(S(=O)(=O)c2ccc3c(c2)CCC(=O)N3)CC1	i	i	i	i	nt	i	nt
Cc1ccc(Nc2cc(C)nn2-c2nc(C)cc(C)n2)cc1	30.1	78.8	i	i	i	i	i
Cn1c(SCC(=O)NCC2CCCO2)ncc(C(=O)Nc2ccc(Cl)cc2)c1=O (stereo not drawn)	i	158.0	i	i	nt	i	137.6
COc1ccc(-c2nn(-c3ccccc3)cc2/C=C/C(=O)OCC(=O)Nc2ccc(C#N)cc2)cc1	i	i	i	i	i	i	nt
O=C(NC1CCCC(C(F)(F)F)C1)c1ccc([N+](=O)[O-])o1 (stereo not drawn)	i	64.0	i	i	nt	i	i
CCOc1cc(/C=C2\CN(CC)C/C(=C\c3ccc(O)c(OCC)c3)C2=O)ccc1O	i	78.5	i	i	nt	i	86.1
O=C(CCc1cccc(Cl)c1)NC1CCCN(Cc2ccccc2F)C1 (stereo not drawn)	i	i	i	i	nt	i	nt
Cc1ccccc1Oc1nc(-c2ccccn2)nc2ccccc12	i	48.6	i	i	i	i	i
Oc1c(C(Nc2ccccn2)c2ccccn2)ccc2cccnc12 (stereo not drawn)	i	58.8	i	i	i	i	70.8
Cc1ccc(C(=O)N2CCCC(C(=O)c3cc(F)ccc3F)C2)s1 (stereo not drawn)	i	i	i	i	i	i	nt
CCOc1ccc2nc(Cl)c(C3CC(c4ccccc4)=NN3C(=O)c3ccco3)cc2c1 (stereo not drawn)	121.9	123.7	i	nt	95.8	i	i
COc1ccc(C=C(c2nc3ccccc3s2)c2nc3ccccc3s2)cc1O	i	i	i	i	i	i	nt
O=C(/C=C\c1ccc(-c2ccccc2)o1)c1ccccc1	i	78.9	i	i	i	i	i
CCn1c(CSc2nc3ccccc3s2)nnc1SCC(=O)c1ccc(O)c(O)c1	i	47.1	i	i	i	i	i
O=C(CCl)Nc1cc(S(=O)(=O)N2CCCCCC2)ccc1Cl	i	82.7	i	i	77.9	i	70.3
COc1ccc(OC)c(NC(=O)CN2C(=O)NC(C)(c3ccc4c(c3)OCCO4)C2=O)c1 (stereo not drawn)	i	i	i	i	nt	i	nt
S=C1SCN(Cc2ccccn2)CN1Cc1ccco1	i	101.5	i	i	i	i	50.1
SMILES	XBP1 UPR activ	CHOP UPR activ	697 NFkB inh	Gli-Sufu antag	CHOP inh	Jurkat NFkB inh	UPR CHOP confirm
CC(=O)Nc1ccc2c(COC(=O)[C@@H](NS(=O)(=O)c3ccc(C)cc3)C(C)C)cc(=O)oc2c1	i	i	i	i	nt	i	nt
S=C(Nc1ccccc1)c1ccccn1	i	116.7	i	nt	i	i	148.8
CCOC(=O)/C(=C\c1cccc(O)c1)c1nc2sc(C)c(C)c2c(=O)[nH]1	i	47.5	i	i	i	i	162.7
CCc1c(C)sc(NC(=O)c2cccs2)c1C#N	i	49.7	i	i	i	i	i
COc1ccc(N(CC(=O)NC2CCS(=O)(=O)C2)S(=O)(=O)c2ccc(Cl)c(Cl)c2)cc1 (stereo not drawn)	i	i	i	i	nt	i	nt
O=C(COC(=O)c1ncc(Cl)c(Cl)c1Cl)Nc1cccnc1Cl	i	i	i	i	nt	i	nt
COc1cc([N+](=O)[O-])ccc1NC(=O)Nc1cnccn1	i	i	i	i	nt	i	nt
O=C(CN1CCN(c2ccccc2F)CC1)NC(=O)NC1CCCCC1	i	i	i	i	nt	i	nt
O=C1C=C(N2CCCCC2)c2ccccc2C1=O	i	76.2	i	i	nt	i	i
CC(C)(C)c1ccc(OCC(=O)Nc2ccc(C(=O)Nc3ccccc3C(=O)O)cc2)cc1	i	i	i	i	nt	i	nt
CCOc1cc(CNCCc2ccc(S(N)(=O)=O)cc2)ccc1OCc1ccccc1	nt	nt	nt	i	i	nt	nt
S=c1nccc(-c2ccc3c(c2)CCO3)[nH]1	i	i	i	i	i	i	nt
CC(C)C[C@H](NC(=O)[C@@H]1Cc2c([nH]c3ccccc23)C2c3ccccc3C(=O)N21)C(=O)N1CCC[C@@H]1C(=O)O (stereo partly drawn)	i	i	i	i	nt	i	nt
Cc1cc(C(=O)c2ccc(C(C)(C)C)cc2)c(NC(=O)CCl)s1	i	50.3	i	i	i	i	93.7
Cc1csc(=O)n1CCC(=O)OCc1nnc(-c2ccc(Cl)cc2)o1	i	i	i	i	nt	i	nt
COc1ccc(N(Cc2cc(=O)[nH]c3ccccc23)C(=O)C(C)C)cc1	i	i	i	i	nt	i	nt
Cc1ccc(CN(C(=O)c2ccccc2[N+](=O)[O-])C2CCS(=O)(=O)C2)o1 (stereo not drawn)	i	i	i	i	nt	i	nt
O=S(=O)(O)c1cc(OS(=O)(=O)c2ccccc2)cc2ccccc12	i	i	i	i	nt	i	nt
CCC(C)CCN1C(Nc2ccccc2)=NC[C@@H]1C (stereo partly drawn)	i	i	i	i	nt	i	nt
Cc1ccc(NC(=O)Cn2ncc(Cl)c(Cl)c2=O)cc1S(=O)(=O)N1CCCCC1	i	88.2	i	i	nt	i	57.3
O=C(COc1cccc2cccnc12)N/N=C/c1ccc(O)cc1	i	i	i	i	i	i	nt
Cc1ccc(S/C=C\C(=O)c2ccccc2)cc1	i	69.2	i	i	i	i	56.4
CC(C)Cn1c(SCC(=O)Nc2cc(Cl)c(Cl)cc2Cl)nc(O)cc1=O	i	i	i	i	nt	i	nt
COCCN1CSC(=S)N(Cc2ccco2)C1	i	90.8	i	i	i	i	53.0
c1ccc(N2CCN(c3nc(-c4ccccn4)nc4ccccc34)CC2)cc1	i	96.7	i	i	i	i	i
O=C(Nc1nc2ccccc2s1)c1ccc([N+](=O)[O-])o1	i	73.4	i	i	nt	i	i
COC(=O)c1cc(=O)nc2sccn12	i	i	i	i	i	i	nt

Source: PubChem (several laboratories)
